In ChEMBL document CHEMBL3046736, “Kinetic studies of novel inhibitors of endomorphin degrading enzymes” (Med Chem Res, 2012):
Residues, ends and D or L forms follow the SMILES beside them.

Key:
[1] = target: T1, Dipeptidyl peptidase 4 (Homo sapiens, UniProt P27487); assay: Inhibition of DPP-4 (unknown origin) assessed as half-life of endomorphin-1 after 30 min by RP-HPLC analysis (reference value: […] +/- 0.52 min)
Target sequence in this assay (P27487 whole entry, looked up): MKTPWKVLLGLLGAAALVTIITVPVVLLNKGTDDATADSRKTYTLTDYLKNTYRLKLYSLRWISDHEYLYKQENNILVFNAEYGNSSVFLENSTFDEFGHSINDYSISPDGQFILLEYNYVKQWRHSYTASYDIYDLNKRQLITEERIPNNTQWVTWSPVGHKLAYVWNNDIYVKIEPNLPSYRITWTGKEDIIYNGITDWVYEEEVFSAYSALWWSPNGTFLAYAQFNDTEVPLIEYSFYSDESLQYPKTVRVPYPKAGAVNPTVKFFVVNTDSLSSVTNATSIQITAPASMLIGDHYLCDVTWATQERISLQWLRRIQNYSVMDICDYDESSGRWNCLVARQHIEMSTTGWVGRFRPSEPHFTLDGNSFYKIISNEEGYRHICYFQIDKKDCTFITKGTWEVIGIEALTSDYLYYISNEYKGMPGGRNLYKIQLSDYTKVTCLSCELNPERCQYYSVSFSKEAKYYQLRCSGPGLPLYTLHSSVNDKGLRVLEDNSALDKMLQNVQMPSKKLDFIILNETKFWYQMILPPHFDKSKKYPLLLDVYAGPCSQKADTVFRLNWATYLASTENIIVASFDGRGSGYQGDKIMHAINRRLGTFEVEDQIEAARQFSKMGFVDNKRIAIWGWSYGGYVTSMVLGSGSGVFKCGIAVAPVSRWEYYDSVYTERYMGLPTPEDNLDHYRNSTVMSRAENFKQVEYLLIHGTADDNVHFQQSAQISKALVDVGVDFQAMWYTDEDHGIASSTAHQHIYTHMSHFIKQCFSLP

[2] = target: T1, Dipeptidyl peptidase 4; assay: Inhibition of DPP-4 (unknown origin) assessed as half-life of endomorphin-2 after 30 min by RP-HPLC analysis (reference value: […] +/- 0.64 min)
Target sequence in this assay (P27487 whole entry, looked up): as above

[3] = target: T1, Dipeptidyl peptidase 4; assay: Inhibition of DPP-4 (unknown origin) assessed as inhibition of endomorphin-2 degradation after 30 min
Summary of the method: (§1)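 Purified commercial DPP IV (0.002 mg protein/ml) incubated with endomorphin and inhibitor, each from 1 mM solutions in 50 mM Tris–HCl pH 7.4, at 37°C for 0, 7.5, 15, 22.5 and 30 min. Stopped on ice with 1 M HCl, centrifuged. Rate constant k from linear regression of ln(A/A0) of peptide peak area versus time; t1/2 = ln2/k. Three independent experiments in duplicate.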

[4] = target: T1, Dipeptidyl peptidase 4; assay: Inhibition of DPP-4 (unknown origin) assessed as inhibition of endomorphin-1 degradation after 30 min; summary of the method: as §1
[5] = target: T2, Aminopeptidase N (Homo sapiens, UniProt P15144); assay: Inhibition of APM (unknown origin) assessed as inhibition of endomorphin-2 degradation after 30 min
[6] = target: T2, Aminopeptidase N
[7] = target: T2, Aminopeptidase N; remark: listed apart in the source
[8] = target: T2, Aminopeptidase N; assay: Inhibition of APM (unknown origin) assessed as inhibition of endomorphin-1 degradation after 30 min

T2 sequence (P15144 whole entry): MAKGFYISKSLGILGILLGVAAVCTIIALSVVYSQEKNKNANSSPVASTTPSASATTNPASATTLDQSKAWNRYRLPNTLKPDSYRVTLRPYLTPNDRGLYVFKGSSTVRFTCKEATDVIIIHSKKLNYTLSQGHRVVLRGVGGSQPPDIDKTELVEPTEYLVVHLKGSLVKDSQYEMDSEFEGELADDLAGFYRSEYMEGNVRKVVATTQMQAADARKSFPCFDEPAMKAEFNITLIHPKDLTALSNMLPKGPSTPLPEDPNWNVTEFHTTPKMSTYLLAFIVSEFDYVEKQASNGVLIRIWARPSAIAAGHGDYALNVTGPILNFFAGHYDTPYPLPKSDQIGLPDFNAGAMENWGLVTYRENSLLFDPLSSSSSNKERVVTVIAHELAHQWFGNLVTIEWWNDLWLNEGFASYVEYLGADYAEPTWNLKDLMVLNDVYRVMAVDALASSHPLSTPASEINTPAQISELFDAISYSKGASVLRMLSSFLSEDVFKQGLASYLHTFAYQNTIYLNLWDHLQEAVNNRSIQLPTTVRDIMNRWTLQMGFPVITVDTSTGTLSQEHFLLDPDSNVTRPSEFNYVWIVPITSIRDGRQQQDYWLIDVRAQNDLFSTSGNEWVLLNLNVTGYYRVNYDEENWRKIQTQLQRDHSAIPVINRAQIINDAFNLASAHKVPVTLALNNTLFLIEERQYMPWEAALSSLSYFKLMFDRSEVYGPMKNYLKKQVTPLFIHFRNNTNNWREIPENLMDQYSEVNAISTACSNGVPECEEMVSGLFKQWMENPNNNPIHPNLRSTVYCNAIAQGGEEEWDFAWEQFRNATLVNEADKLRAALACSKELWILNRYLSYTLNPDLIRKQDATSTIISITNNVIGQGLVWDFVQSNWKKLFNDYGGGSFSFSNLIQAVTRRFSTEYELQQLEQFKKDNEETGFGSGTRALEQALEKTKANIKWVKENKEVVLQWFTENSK

| Compound | T1/2 [1] | T1/2 [2] | Ki [3] | inhibition [3] | Ki [4] | inhibition [4] | Ki [5] | T1/2 [6] | T1/2 [7] | Ki [8] |
| --- | --- | --- | --- | --- | --- | --- | --- | --- | --- | --- |
| CC[C@H](C)[C@H](N)C(=O)N1CCC[C@H]1C(=O)N[C@H](C(=O)O)[C@@H](C)CC | 530 min | 383 min |  |  |  |  |  |  |  |  |
| C[C@H](NC(=O)[C@@H]1CCCN1C(=O)[C@@H](N)Cc1ccc(O)cc1)C(N)=O (H-Tyr-Pro-Ala-NH2) | 22.9 min | 19.8 min | 170 µM | 44.8% | 420 µM | 26.7% |  |  |  |  |
| C[C@H](NC(=O)[C@@H]1CCCN1C(=O)[C@@H](N)Cc1ccc(O)cc1)C(=O)O (H-Tyr-Pro-Ala-OH) | 27.5 min | 27.4 min |  |  |  |  |  |  |  |  |
| CCCCC[C@H](CC(=O)NO)C(=O)N[C@H](C(=O)N1CCC[C@H]1CO)C(C)C [ACTINONIN] |  |  |  |  |  |  | 300 µM | 36.8 min | 46.3 min | 390 µM |
